GRK2 inh: compounds blocking aptamer binding on GRK2 – biochemical, human GRK2, bead flow cytometry, HTS, primary screen. Beta-adrenergic receptor kinase 1 (Homo sapiens), P25098. FAM-aptamer displacement from GRK2. inhibition of aptamer binding, % at 10 µM. actives 0.59% (n = 330,000);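 active means inhibition of aptamer binding above 40%, roughly 3 SD of noise, on plates passing a quality check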;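 further: median bead fluorescence of bound FAM aptamer so fluorescent compounds give negative values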
ABHD5 PLIN5 PPI: ABHD5-PLIN5 interaction inhibitors, primary screen, cell lysate, split luciferase complementation, luminescence; Perilipin-5 (Homo sapiens) + 1-acylglycerol-3-phosphate O-acyltransferase ABHD5 (Homo …; Split G. princeps luciferase complementation, 4 h; inhibition, % at 4 µM; actives 0.78% (n = 360,000); AID 602281, 2012;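 active means inhibition above the mean inhibition across every tested compound plus 3 SD, cut at about 22% in these data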
SENP1 FRET inh: human SENP1 catalytic domain inhibitors, primary screen, biochemical, FRET, uHTS; recombinant SENP1 catalytic domain, CyPet-SUMO1-YPet FRET cleavage; Sentrin-specific protease 1 (Homo sapiens), Q9P0U3; AID 624204, 2012; actives 0.21% (n = 360,000); inhibition, % at 10 µM;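 active means inhibition at least 30% at 10 µM, raw YFP signal under a set limit, fluorescence ratio 0.5 to 1.5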
Target sequence (Q9P0U3 419-644 limits assumed): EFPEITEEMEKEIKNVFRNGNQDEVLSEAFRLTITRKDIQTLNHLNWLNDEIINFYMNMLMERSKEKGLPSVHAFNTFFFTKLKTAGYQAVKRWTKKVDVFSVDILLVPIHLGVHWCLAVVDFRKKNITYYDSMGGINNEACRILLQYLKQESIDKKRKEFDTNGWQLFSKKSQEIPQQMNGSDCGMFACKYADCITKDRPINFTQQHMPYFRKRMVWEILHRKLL
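system = hSENP1 catalytic domain, recombinant | reagent = SFCypet-SUMO1-SFYpet substrate at 25 nM | doses = one dose per compound, 10 µM, 0.5% DMSO | incubation = enzyme reaction for 50 min at room temperature, dark | measured by = FRET, CFP and YFP emission | controls = no-enzyme low, enzyme-DMSO high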
B2AR ag: beta2AR agonists driving receptor internalization, primary screen, cell-based, FAP fluorogen, flow cytometry; Am2.2-beta2AR cells; response, % (test concentration not listed); actives 0.43% (n = 340,000);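 active means response above a set limit, near 3 SD of response in nonfluorescent compounds, cut at about 42% in these data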
Target sequence (P07550 whole entry, looked up): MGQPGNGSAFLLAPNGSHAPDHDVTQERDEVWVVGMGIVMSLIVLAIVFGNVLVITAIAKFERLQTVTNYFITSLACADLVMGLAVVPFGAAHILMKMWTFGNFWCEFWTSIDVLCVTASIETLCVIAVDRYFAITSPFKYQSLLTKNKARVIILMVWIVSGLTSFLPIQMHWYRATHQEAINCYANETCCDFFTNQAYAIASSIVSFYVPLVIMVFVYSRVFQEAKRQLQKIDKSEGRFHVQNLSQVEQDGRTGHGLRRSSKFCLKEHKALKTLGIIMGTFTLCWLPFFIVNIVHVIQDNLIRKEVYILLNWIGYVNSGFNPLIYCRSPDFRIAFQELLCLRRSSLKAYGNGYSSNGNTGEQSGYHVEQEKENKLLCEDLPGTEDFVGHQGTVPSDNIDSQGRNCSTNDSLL
NadD inh: inhibitors of S. aureus NadD, primary screen, biochemical, colorimetric, uHTS; purified NadD enzyme, colorimetric absorbance read-out; inhibition, % at 20 µM; actives 0.78% (n = 360,000); AID 602399, 2012; in the data active means inhibition above about 26%
ABHD5-PLIN5 conf: ABHD5-PLIN5 interaction inhibitors, confirmation, biochemical, luminescence; shares compounds with ABHD5 PLIN5 PPI; inhibition, % at 4 µM; AID 651612, 2012; actives 67% (n = 2,200); in the data active means inhibition above about 23%
HNF4 counter: HNF4 dimerization inhibitors, counter-screen for ABHD5-PLIN5 interaction inhibitor project, biochemical, split-luciferase complementation, luminescence; shares compounds with ABHD5 PLIN5 PPI; inhibition, % at 4 µM; actives 77% (n = 2,200);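 active means mean inhibition across replicate wells exceeding the computed hit threshold, cut at about 13% in these data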;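 further: light from luciferase halves that rejoin when HNF4 fusion proteins dimerize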
Of the large screens only hits and unclear results are named; the others gave an inactive call (follow-up assays come after a bar, where shown). This is a sample that favours compounds with a hit; in the whole collection about 2.5% have one here.

COc1ccc(NC(=S)NCc2ccc3c(c2)cc(C)n3C)cc1	none
N#CC1=C(N)NC(=S)C(C(N)=O)C1c1ccc(Cl)cc1Cl (stereo not drawn)	ABHD5 PLIN5 PPI 57 | ABHD5-PLIN5 conf inactive | HNF4 counter 101
CCN(C(=O)CN1C(=O)/C(=C/c2ccccc2)SC1=S)C1CCS(=O)(=O)C1 (stereo not drawn)	none
N#C/C(=C\c1ccccc1OCc1ccc(C(=O)O)cc1)C(=O)Nc1ccc(O)cc1	ABHD5 PLIN5 PPI 46 | ABHD5-PLIN5 conf 58 | HNF4 counter 56
Nc1ccccc1C(=O)/C=C/c1ccc2c(c1)OCO2	none (no result: GRK2 inh)
NC(=O)c1cc2cc(Br)ccc2oc1=NCc1ccccc1	ABHD5 PLIN5 PPI 62 | ABHD5-PLIN5 conf inactive | HNF4 counter 29
CC1=C(c2ccccc2)SC2=NCCN21	none
CC1(C)Cc2c(sc(NC(=O)c3ccc(S(=O)(=O)N4CCCCCC4)cc3)c2C#N)C(C)(C)N1	none
CCOC(=O)c1ccccc1OC(=O)CS(=O)c1ccccc1[N+](=O)[O-] (stereo not drawn)	none
CCOC(=O)C1=C(C)NC(C)=C(C(=O)OCC)C1C(=O)OCC(=O)N(C)C1CCS(=O)(=O)C1 (stereo not drawn)	ABHD5 PLIN5 PPI 96 | ABHD5-PLIN5 conf inactive | HNF4 counter inactive
COc1ccc(C(NC(=O)/C=C/c2ccco2)c2ccc(OC)c(OC)c2)cc1OC	ABHD5 PLIN5 PPI 24.1 | ABHD5-PLIN5 conf 59.3 | HNF4 counter 53.8
c1ccc(C2Nc3cccc4cccc(c34)N2)cc1	none
CCCCN(C(=O)c1cccs1)C1CCS(=O)(=O)C1 (stereo not drawn)	none
CC(C)CN(Cc1cc(=O)oc2cc(-c3ccccc3)c(O)cc12)CC(C)C	none
C#CCOCCOCCOCCNc1nc(N2CCN(C(=O)[C@H](CO)n3cc([C@@H](N)C(C)C)nn3)CC2)nc(N2CCN(C(=O)[C@H](CCCCN)n3cc([C@@H](N)[C@H](C)CC)nn3)CC2)n1	none
COc1ccc(C(=O)/C=C2\C(=O)Nc3ccc(Br)cc32)cc1	ABHD5 PLIN5 PPI 85.5 (no result: GRK2 inh) | ABHD5-PLIN5 conf 97.5 | HNF4 counter 91.2
Cc1nn(-c2ccccc2)c2c1C(c1ccc([N+](=O)[O-])cc1)N1C(=N2)C(=O)Nc2ccccc21 (stereo not drawn)	none
O=C(/C=C\c1ccc(-c2ccccc2)o1)c1ccccc1	ABHD5 PLIN5 PPI 38.0 | ABHD5-PLIN5 conf 67.5 | HNF4 counter 90.3
COc1cccc(-c2sc3ccccc3c2-c2ccc(OCCN3CCCCC3)cc2)c1	ABHD5 PLIN5 PPI 29 | ABHD5-PLIN5 conf inactive | HNF4 counter inactive
COCCNC(=O)Cn1ccc2cc(S(=O)(=O)N3CCCCC3)ccc21	none
CCN1C/C(=C/c2cccc([N+](=O)[O-])c2)C(=O)/C(=C/c2cccc([N+](=O)[O-])c2)C1	ABHD5 PLIN5 PPI 40, B2AR ag 87 | ABHD5-PLIN5 conf 102 | HNF4 counter 97
COc1ccc(NC(=O)c2cc3ccccc3cc2O)cc1	ABHD5 PLIN5 PPI 48.3 | ABHD5-PLIN5 conf 53.3 | HNF4 counter 21.9
CN(C)CCCNC(=O)c1ccccn1	none
Cc1nn(-c2ccccc2)c2c1C(c1ccc(O)c(O)c1)N1C(=N2)C(Nc2ccccc2)=Nc2ccccc21 (stereo not drawn)	none
O=C(O)/C=C/C(=O)c1ccc(O)cc1	ABHD5 PLIN5 PPI 86.3 | ABHD5-PLIN5 conf 96.1 | HNF4 counter 104.4
COc1ccc(OC(=O)c2cnc3n(c2=O)CCS3)cc1	ABHD5 PLIN5 PPI 40.8 | ABHD5-PLIN5 conf inactive | HNF4 counter inactive
COC(=O)C(=Cc1ccc(-c2ccsc2C(=O)OC)o1)C(=O)OC	ABHD5 PLIN5 PPI 23 | ABHD5-PLIN5 conf 24 | HNF4 counter 37
O=C(/C=C/c1ccc(NC(=O)c2ccccc2-c2ccccc2C(=O)O)cc1)c1ccccc1	ABHD5 PLIN5 PPI 24.1 | ABHD5-PLIN5 conf 59.6 | HNF4 counter 33.9
Cc1nnc(SC(C)C(=O)Nc2ncc(Cl)cc2Cl)n1Cc1ccccc1 (stereo not drawn)	ABHD5 PLIN5 PPI 57 | ABHD5-PLIN5 conf inactive | HNF4 counter inactive
COc1ccc(CC(=O)N2CCN(c3ccccn3)CC2)cc1OC	none
COc1ccc(C2(C)NC(=O)N(CC(=O)NCc3ccccc3)C2=O)cc1OC (stereo not drawn)	none
COc1cccc2sc(N(CCCN(C)C)C(=O)COc3ccc(Cl)cc3)nc12	ABHD5 PLIN5 PPI 29 | ABHD5-PLIN5 conf 23 | HNF4 counter inactive
CCCCCc1cc(=O)oc2c(C(CCN3CCCCC3)c3ccc(OC)cc3)c(OC)cc(OC)c12 (stereo not drawn)	ABHD5 PLIN5 PPI 26 | ABHD5-PLIN5 conf inactive | HNF4 counter inactive
O=C(NC(Cc1c[nH]c2ccccc12)C(=O)N1CCOCC1)c1cccs1 (stereo not drawn)	none
CCOc1cc(/C=C2/C(=O)ON=C2C)ccc1OCc1ccccc1	none (no result: ABHD5 PLIN5 PPI, SENP1 FRET inh, B2AR ag, NadD inh)
CCOC(=O)C1CCN(Cc2cc(Cl)c3ccccc3c2O)CC1	ABHD5 PLIN5 PPI 66 | ABHD5-PLIN5 conf inactive | HNF4 counter 55
c1ccc(-c2csc3ncnc(N4CCN(Cc5ccc6c(c5)OCO6)CC4)c23)cc1	none
O=C1N/C(=C/c2ccc(N3CCOCC3)o2)C(=O)N1c1cccc(Cl)c1	ABHD5 PLIN5 PPI 70 | ABHD5-PLIN5 conf 71 | HNF4 counter 100
COc1ccc(/C=C/c2cc(-c3ccc(C)cc3)o[n+]2C)cc1	ABHD5 PLIN5 PPI 28 | ABHD5-PLIN5 conf 44 | HNF4 counter 31
CC#Cc1cc2c(cc1O)CCC1C2CCC2(C)C(O)CCC12 (stereo not drawn)	none (no result: GRK2 inh)
CCC[C@@H](CN1CCC[C@H]1CN1C(N)=NC[C@@H]1Cc1ccccc1)N1C[C@@H](Cc2ccccc2)N(CCc2ccc(Cl)c(Cl)c2)C1=N	ABHD5 PLIN5 PPI 29 | ABHD5-PLIN5 conf inactive | HNF4 counter inactive
O=C(CN(Cc1ccc(F)cc1)C(=O)CNS(=O)(=O)c1ccccc1)NCc1ccco1	none
CCC(c1ccccc1)c1noc(CCN(CC)CC)n1 (stereo not drawn)	ABHD5 PLIN5 PPI 60 (no result: GRK2 inh, B2AR ag) | ABHD5-PLIN5 conf 73 | HNF4 counter 32

Assay outcomes deposited in PubChem by several laboratories.
